E coli WT exp – growth inhibitors of E. coli BW25113 wild type. OD600 absorbance. actives 0.15% (n = 98,000). AID 710. growth inhibition, % at 100 µM;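 active = growth inhibition above about 50% at one test dose, limit read from the data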;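 note: growth measured after 20 h incubation at 37 °C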
CYP2C9 inh – inhibitors of human CYP2C9 | inhibition, % at 5 µM | AID 777 | CYP2C9 Supersomes, luciferin-H conversion, luminescence | P11712 | actives 20% (n = 96,000);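 active = blocking of liver enzyme CYP2C9 beyond about 50% at 5 µM, limit read from the data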
CYP2C9 act – activators of human CYP2C9 | recombinant CYP2C9, luciferin-H conversion, luminescence; hits give high values; factor 1 = untreated enzyme, 0 = blocked | activation factor at 5 µM | P11712 | AID 1024 | actives 1.4% (n = 96,000);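 active = activation factor of 2 or more for CYP2C9 at a 5 µM dose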;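 note: 0 = sulfaphenazole-blocked wells and 1 = vehicle-only wells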
CYP2C19 inh – human CYP2C19 inhibition; P33261; AID 778; actives 21% (n = 96,000); inhibition, % at 5 µM; CYP2C19 Supersomes, luciferin-H EGE luminescence, 30 min;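 active = CYP2C19 inhibition above a set limit at 5 µM in the primary screen, cut at about 50% in these data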;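 note: plate controls were negative control wells for no effect and 2.5 mM tranylcypromine positive control for full effect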
Target sequence (P33261 whole entry, looked up): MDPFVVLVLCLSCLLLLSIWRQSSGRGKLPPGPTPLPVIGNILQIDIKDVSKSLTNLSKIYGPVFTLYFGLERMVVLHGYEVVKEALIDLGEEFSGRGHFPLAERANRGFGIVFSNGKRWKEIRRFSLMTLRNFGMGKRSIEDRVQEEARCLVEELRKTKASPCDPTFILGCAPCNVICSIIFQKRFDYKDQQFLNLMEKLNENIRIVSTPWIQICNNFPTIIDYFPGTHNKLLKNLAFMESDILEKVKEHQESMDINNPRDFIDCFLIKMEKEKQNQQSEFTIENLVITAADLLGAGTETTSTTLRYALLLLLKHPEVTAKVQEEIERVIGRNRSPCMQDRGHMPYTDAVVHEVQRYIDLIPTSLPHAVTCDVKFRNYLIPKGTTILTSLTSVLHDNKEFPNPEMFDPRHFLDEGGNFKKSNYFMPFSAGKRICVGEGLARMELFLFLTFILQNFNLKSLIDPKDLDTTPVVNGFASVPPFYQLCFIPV
Ecoli tolC – growth inhibitors of E. coli BW25113 tolC mutant | OD615 | growth inhibition, % at 10 µM (by protocol) | actives 2.2% (n = 65,000) | AID 573;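 active = growth inhibition at or above a cutoff equal to the mean over every tested compound plus 3 SD, cut at about 60% in these data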;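 note: growth measured after 20 h incubation at 37 °C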
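test system = E. coli BW25113 ΔtolC::kan bacteria | medium = LB with kanamycin 50 µg/mL | signal = OD at 615 nm | schedule = 37 °C, 20 h exposure | evaluation = % inhibition of E. coli growth | compound dosing = one dose of 10 µM final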
CYP2C19 act – cytochrome P450 2C19 (human) activation | 96,000 tested, under 10 active | AID 1025 | activation factor at 5 µM | P33261 | recombinant CYP2C19, luciferin-H EGE luminescence; hits give high values; 0 = fully inhibited enzyme, 1 = untreated enzyme;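 active = activation factor of at least 2 at 5 µM in the primary screen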;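 note: 0 = wells with 2.5 mM tranylcypromine and 1 = vehicle-only wells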
Numbers without * were called inactive; . = no result given. Only some compounds are listed: those with a hit (about 29% of all), similar ones and a draw of the others.

SMILES	E coli WT exp	CYP2C9 inh	CYP2C9 act	CYP2C19 inh	Ecoli tolC	CYP2C19 act
CCn1c(=O)cc(SCC(=O)Nc2ccc3c(c2)OCO3)c2ccccc21	6	-17	1.2	71*	33	0.3
N#CC(c1ccc(Cl)cc1)c1ncc(C(F)(F)F)cc1Cl (stereo not given)	6	36	0.6	94*	.	0.1
Cc1c(C(=O)N2CCCCC2)sc(N)c1C#N	9	18	0.8	19	-9	0.8
Cc1nc(NCc2ccco2)[nH]c(=O)c1CCC(C)C	2	14	0.9	57*	19	0.4
CCC(C)NC(=O)c1cn(C)c(=O)c2cc(OC)c(OC)cc12 (stereo not given)	0	-5	1.1	41	-15	0.6
COC(=O)c1c(NC(=O)Cn2nc(C(F)F)cc2C(F)F)sc(C)c1C	-10	23	0.8	34	.	0.7
N#Cc1c(NC(=O)CSc2nnnn2C2CCCCC2)sc2c1CCCC2	2	67*	0.3	43	-7	0.6
Clc1cccc(Oc2ncc(CN3CCOCC3)s2)c1	11	16	0.8	82*	.	0.2
CC1CN(CCCOc2ccccc2[N+](=O)[O-])CC(C)O1 (stereo not given)	2	32	0.7	42	.	0.6
O=C(CNCc1ccco1)Nc1ccccc1-n1cccc1	-4	.	.	.	-17	.
Cc1nc(N2CCN(c3ccccc3)CC2)nc2c1C(=O)CCC2	-1	-33	1.3	1	91*	1
O=C(Nc1ccc(OCC(=O)N2CCN(S(=O)(=O)c3ccccc3)CC2)cc1)c1ccco1	-4	3	1	-3	-16	1
N#CCCn1cc(C(CC(=O)c2ccc(Br)cc2)C(=O)O)c2ccccc21 (stereo not given)	5	58*	0.4	29	-1	0.7
CC(=O)Nc1cc2c(cc1NC(=O)c1cnccn1)OCCO2	-4	-3	1	30	-26	0.7
CC(SC1CCCC1)C(=O)Nc1ccnn1C(C)C (stereo not given)	-2	4	1	4	-10	1
NC(=O)NCCC1=CCCCC1	2	5	0.9	-1	.	1
Cc1cc2c(c(SCC(=O)N(C)c3ccccc3)n1)C(=O)OC2	4	14	0.9	63*	-4	0.4
CCn1c(=O)cc(O)c2c(=O)n(C)c(=O)n(C)c21	7	43	0.6	2	-19	1
NC(=O)N1CCN(C(=O)c2ccco2)CC1	0	-35	1.4	-23	.	1.2
O=C1CC(c2ccc(F)cc2)Cc2nc(N3CCc4ccccc43)ncc21 (stereo not given)	.	-6	1.1	-18	-13	1.2
COc1ccccc1NC(=O)CSc1nnc(-c2ccco2)n1Cc1ccco1	5	77*	0.2	83*	21	0.2
CC(/C=C/c1ccco1)=N/NC(=O)Cc1cccs1	17	12	0.9	2	.	1
CSc1nnc2c3c4c(sc3c(=O)n(-c3ccccc3)n12)CC(C)(C)OC4	6	6	0.9	7	-11	0.9
CN(C)S(=O)(=O)N1CCN(CC(O)COc2ccc(C(=O)c3ccccc3)cc2)CC1 (stereo not given)	1	38	0.6	25	14	0.7
Cc1cccc(OCCCC(=O)Nc2ccc(S(=O)(=O)Nc3onc(C)c3C)cc2)c1	-1	5	1	-6	26	1.1
SMILES	E coli WT exp	CYP2C9 inh	CYP2C9 act	CYP2C19 inh	Ecoli tolC	CYP2C19 act
O=C(CN(c1ccc2c(c1)OCCO2)S(=O)(=O)c1ccccc1)NCC1CCCO1 (stereo not given)	3	77*	0.2	35	2	0.6
O=C(CSc1nccn1-c1ccc(Cl)cc1)Nc1ccc2c(c1)OCO2	-2	54*	0.5	69*	26	0.3
CC1CCCN(Cc2cccc(Oc3ccccc3)c2)C1 (stereo not given)	7	11	0.9	67*	.	0.3
c1ccc(Cn2ncc3c(N4CCCCC4)ncnc32)cc1	5	30	0.7	67*	30	0.3
COc1cc(C)c(Cl)cc1S(=O)(=O)NCCN1CCOCC1	4	-16	1.2	83*	.	0.2
O=C1N(CC(=O)N2CCc3ccccc32)CCN1Cc1ccccc1Cl	-4	-204	3*	25	6	0.7
Cc1ccccc1N1C(=O)c2sc3nc4c(c(=O)n3c2C1=O)CCC4	-4	40	0.6	15	-4	0.9
COc1ccc2nc(/N=C\N(C)C)sc2c1	5	-10	1.1	10	-11	0.9
CC(NC(=O)COc1ccc(/C=N/NC(=O)C(=O)Nc2ccccc2Br)cc1)c1ccccc1 (stereo not given)	-9	69*	0.3	47	.	0.5
COc1ccc(C(O)P(=O)(O)CCc2ccccc2)cc1 (stereo not given)	2	-22	1.2	-19	-8	1.2
COc1cccc(N2CCN(c3ncnc4c3[nH]c3ccccc34)CC2C)c1 (stereo not given)	-14	.	.	.	2	.
O=C(C(Sc1ccccc1)c1ccccc1)N1CCN(c2ccccc2F)CC1 (stereo not given)	-18	76*	0.2	86*	.	0.1
O=C(COC(=O)C1CC(=O)N(c2ccc3c(c2)OCCO3)C1)NC1CCCc2ccccc21 (stereo not given)	-3	21	0.8	4	5	1
Cc1c(-n2cc(C(=O)c3cc(Br)ccc3O)cc(C#N)c2=O)c(=O)n(-c2ccccc2)n1C	-1	64*	0.4	36	.	0.6
CCn1c(C(O)c2ccc3c(c2)OCO3)nc2ccccc21 (stereo not given)	7	46	0.5	98*	14	0
O=C(NCc1ccco1)C1CCCN1C(=O)NCc1ccccc1 (stereo not given)	0	3	1	5	-21	0.9
CN(C)c1ccc(CNn2cnnc2SCc2ccc(F)cc2)cc1	3	63*	0.4	98*	13	0
COc1ccc(Cn2nnnc2CN2CCc3ccccc32)cc1	-11	92*	0.1	99*	29	0
Cc1cc(C)n(CCCNC(=O)c2ccc3c(c2)NC(=O)CS3)n1	-1	12	0.9	1	-1	1
CCc1ccc2c(COn3nnc4ccc(S(=O)(=O)N(C)C)cc43)cc(=O)oc2c1	-10	26	0.7	26	25	0.7
Cc1cc2cc(C(c3nnnn3Cc3ccccc3)N3CCc4ccccc43)c(=O)[nH]c2cc1C (stereo not given)	-15	68*	0.3	33	.	0.7
CCOc1cc(CNC2CCCC2)cc(Cl)c1OCc1ccccc1	18	17	0.8	76*	.	0.2
O=C(c1ccc(S(=O)(=O)N2CCOCC2)cc1)N1CCN=C1SCc1cccnc1	-11	9	0.9	7	-15	0.9
Clc1ccccc1CSc1snnc1-c1ccccc1	-1	-57	1.6	-2	.	1

Screening results as filed in PubChem BioAssay.
